The results in this text go back to the RNAGym collection of RNA variant scans (doi:10.1126/science.aae0568).

Fewer inactive variants are shown than the library holds.

First the molecules themselves.
B1: tRNA (parent)
chain: GUUCCGUUGGCGUAAUGGUAACGCGUCUCCCUCCUAAGGAGAAGACUGCGGGUUCGAGUCCCGUACGGAACG

The variants in the data set derive from B1. The data set can be described thus: yeast fitness relative to wild type (ratio to wild type); higher = fitter; tRNA-Arg(CCU), competitive growth, 37 C, YPD. Put shortly:
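A pool of Saccharomyces cerevisiae strains, each with a tRNA-Arg(CCU) gene variant at the native genomic locus, was competed in YPD at 37°C for 24 hours across six parallel replicates. The variants had been chemically synthesised at a 3% per-site mutation rate over 69 sites, and gene amplicons before and after competition were read by 100-nucleotide paired-end sequencing. Darwinian fitness relative to wild type rested on changes in genotype frequencies. Genotypes required ≥ 100 starting reads, and estimates < 0.5 were set to 0.5.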
As for GUUCCGGUGGCGUAAUGGUAACGCGUCUCCCUCCUAAGGAGAAGACUGCGGGUUCGAGCCCCGUACGGAACG, the yeast fitness is 0.871.

Regarding GUUCCGUUGGCGUAAUGGUAACGCGACUCCCCCCUAAGGAGAAGACUGCGGGUUCGAGUCCCGUACGGAACG, the yeast fitness is 0.936.

For GUUCCGUUGGCGGAAUGGUAACGCGUCUCCCACCUAAGGAGAAGACUGCGGGUUCGAGUACCAUACGGAACG, the yeast fitness was at most 0.5.

Turning to GUUCCGUUGGCGUAAUGGUAAAGCGUCGCCCUCCAAAGGAGAAGACUGCGGGUUCGAGUCCCGUACGGAACG, the yeast fitness is 0.571.

Consider GUGCCGUUGGCGUAAUGAUAACGCGUCUCGCUCCUAAGGAUAAGACUGGGGGUUCGAGUCCCGUACGGAACG, for which the yeast fitness was at most 0.5.

GUUCCGUUGGCGUAAUGGUAACGUGUCUCCCUCCUAAGGAGAAGACUGCGGGUUCGAGACCAGUACGGAACG: the yeast fitness was at most 0.5.

GUUCGGUUGGCGUAAUGGUAACACGUCUCCCUCCUAAGGAGAAGUCUGCGGCUUCGAGUCCCGUACGGAACG: the yeast fitness was 0.626.

Turning to GUUCCGUUGGCGUGAUGGUAACGCGUCUCCCUCCUAAGGAGAAGAGUGCGCGUUCGAGUCCCGUACGGAACG, the yeast fitness is at most 0.5.

GUUCCGUUGGCGUAAUGGUAACGCGUCUCCCUCAUAAGGAGAAGACUGCGGGUCCGAGUCCCGUACGGAACG: the yeast fitness stood at 0.566.

Regarding GUUCCGCUGGUGUAAUGGUAACGCGUCUCCCUCCUAAGCAGAAGUCUGCGGGUUCGAGUCCCGUACGGAACG, the yeast fitness is at most 0.5.

Regarding GUGCUGUUGGCGUAAUGGUAACCCGUCUCCCUCGUAAGGAGAAGACUGCGGGUUGGAGUCCCGUACGGACCG, the yeast fitness was at most 0.5.

Take GUUCAGUUGGCAUAAUGGUAACGCGUCUCCCUCCGAAGGAGAAGACUGCGGGUUCGAGUCCCGUACGGCACG: the yeast fitness is at most 0.5.

For GUUCCGUUGGCGUAAUGGUAAGGCGUCUCCCUUCUAAGGAGUGGACUGCGGGUUCGAGUCACGUACGGAACG, the yeast fitness is at most 0.5.

In the case of GUUCGGUUGGCGCAAUGGUAACGCGUCUCCCUCCUAAGGAGAAGACUGCGGGUUCGAGUCCCGUACGGAACG, the yeast fitness turned out to be 0.875.

As for GUUCCGUUGGCGUAAUGGUAACGCGUCUGCCUUGUAAGGAGAAGACUGCGGGUACGAGUCCCGUACGGAACG, the yeast fitness is 0.545.

On to GUGCCGUUGGCGUUAUGGUAACGCGUCUCCCUCCUAAGGAGAAGACUCUGGGUUCGAGUCACGUACGGAACG, for which the yeast fitness is at most 0.5.

On to GUUCCGUUGGCGUAAUGGUAACGCGUCUCACUCCUAAGGAGAAGACUGCGGGUUCUAGUCCCGUGUGGAACG, for which the yeast fitness is at most 0.5.

As to GUUCCGUUAGCGUAAUGGUAACGCGUCUCCCUCCUAAGGAGAAGACUGCGGGUUCGAGUCCAGUACGGAACG, the yeast fitness was 0.842.

As for GUGCCGUUGGCGUAAUGGUAACGCGUCUCCCUCCUAAGGAGAAGACUGUGGGUUCGAAUCCCGUACGGAACG, the yeast fitness amounted to 0.901.

In the case of GUUCCGUUGACGUAAUGGUAACCCGUCUUCCUCCUCAGGAGAAGACUGCGGGUUCGUGUCCCAUACGGAACG, the yeast fitness was at most 0.5.

GUUCCGAUGGCGUAAUGGUAACGCGUCUCCCUCCUAAGGAGAAGACUGCGGCUUCGAGUCCCGUACGGAACG: the yeast fitness stood at 0.55.

On to GUUCCGUUGGCCUAAUGGUAACGCGUCGCCCUCCUAGGGAAAAGACUACGGGUUCGAGUCCCGUACGGAACG, for which the yeast fitness is 0.549.

Turning to GUUCCGUUGGCGUGAUGGUAACGCGUCUCCCUCAUAAGGAGAAGACUGUGCGUUCGAGUCUCGUACGGAACG, the yeast fitness is at most 0.5.

In the case of GUUCCGUUGGCGUAAUGGUAACGCGCCUUCCUCCUAAGGAGAAGACUGCGGGUUCGAGUCCCGUACGGAACG, the yeast fitness is 0.869.

With GUUCCGUUGGCGUAAUGGUAACGCGUCUUCCUCCUAAGGAGAAGACUGCGGGUUCGAGUCCCGUAGGGAACG, the yeast fitness worked out at 0.732.

GUUCCGUUGGCGUAAAGGUAACCCGUCUUCGUCCUAAGGAGAAGACUGCGGGUUCGCGUCCCGUACGGAACG: the yeast fitness is at most 0.5.

As to GUUGCGUUGGCGUAAUGGUAACGCGUCUCCCACCUAACGAGAAGACUGCGGGUUCGAGUCCCGUACGGAACG, the yeast fitness is at most 0.5.

In the case of GUUCCGUUGGCGUAAUGGUAAUGCGUCUGCCUCCUAAGGCGAAGACUGCGGGUUCGCGUCCCGUACGGAACG, the yeast fitness is at most 0.5.

Regarding GUUCCGUUGGCGUAAUCGUAACGCGUCUCCCUCCUAAGGUGAAGACUGCGGGUUCGAGUCCCGUAGGGAACG, the yeast fitness was at most 0.5.

GUUCCGUUGGCGUAAGGGUAACGCGUCUCCCUCCUAAGGAGAAGACUGCGGGUUCUAGUCCCGUACGGAACG: the yeast fitness came to 0.706.

In the case of GUUCCGUUGGCGUAAUGGUAACGAGUCUCCCGCCUAGGGAGAAGACUGCGGGUUCGAGUCCCGUACGGAACG, the yeast fitness was at most 0.5.

For the variant GUUCCGUUGGCAUAAUGGUAACGCGCCUCCCUCCUAAGGAGAAGACCGCGGGUUCGCGUCCCGUACGGAACG, the yeast fitness was at most 0.5.

As for GUUCCGUUGGCGUAAUGGUAACGUGUCUCCCUCCUAAGGAGAAGACUGCGGGUUCGAGUCCCGUAGGCAACG, the yeast fitness is at most 0.5.

For the variant GUUCCGUUGGCGUAAUGGUAACGGGUCUCUCUCCUAAGGAGAUGACUGCGGGUUCGAGUGCCGUCCGGAACG, the yeast fitness was at most 0.5.

Turning to GUUGUGUUGGCGUAAUGGUAACGCGUCUCCGUCCUAAGGAGAUGACUGCGGGUUCGAGUCCCGUACGGAACG, the yeast fitness is at most 0.5.

With GUUCCGUUGGCGUAAUGGUAACGUGUCUCCCUGUUAAGGAGAAGACUGCGGGUUCGAGUCCCGUACGGAACG, the yeast fitness amounted to 0.672.

GUUCCGUUAGCGUAAUGGUAACGCGUCUCCCUCCUAAGGAGAAGACUGUGGGUUCGAGUCCCGUACGGAACG: the yeast fitness is 0.845.

In the case of GUUCUGUUGGCAUAAUGGUAACGCGUCUCCCUCCUAAGGAGAAGACGGUGGGUUCGAGUCCCGUACGCAACG, the yeast fitness was at most 0.5.
